From ChEMBL document CHEMBL1156710, “Design, synthesis and characterization of some bioactive conjugates of curcumin with glycine, glutamic acid, valine and demethylenated piperic acid and study of their antimicrobial and antiproliferative properties” (2008) come the findings set out here.

In brackets after ≈: the same amount, converted by molar mass. Activity calls are given as the source filed them. No cut-off for these calls is given here.

The subject of the first test is Escherichia coli. In words: Antibacterial activity against Escherichia coli at 20 umol/ml after 24 hrs by Kirby-Bauer's disk diffusion assay. In kind it is functional. In outline:
(§1)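 Kirby-Bauer disc diffusion. Compounds were dissolved in acetone and serially diluted. Sterile 6 mm discs were soaked in the solutions and dried. 1 ml of bacterial broth culture was spread on Mueller-Hinton agar plates and the discs were placed aseptically. Plates were incubated upright at 37 °C for 24 h and the inhibition zone was measured with a scale.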
Regarding `COc1cc(/C=C/C(=O)CC(=O)/C=C/c2ccc(OC(=O)CN)c(OC)c2)ccc1O` [MONOGLYCINOYL CURCUMIN], the “inhibition zone (IZ)” value came out at 12 mm.
As to `COc1cc(/C=C/C(=O)CC(=O)/C=C/c2ccc(OC(=O)[C@@H](N)C(C)C)c(OC)c2)ccc1OC(=O)[C@@H](N)C(C)C`, the “inhibition zone (IZ)” value amounted to 20 mm.

The next test deals with Klebsiella aerogenes. In words: Antibacterial activity against Klebsiella aerogenes after 18 hrs by broth microdilution susceptibility test. In kind it is functional. In outline: (§2)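 Broth microdilution in Mueller-Hinton broth at pH 7.4. Inoculum came from a broth culture grown 4–6 h to log phase. Compound dilutions were […]. Tubes were shaken and incubated at 37 °C for 18 h, then read for turbidity. MIC is the lowest concentration with no turbidity. Each test was run in triplicate and MICs come from at least two repetitions.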
With `COc1cc(/C=C/C(=O)CC(=O)/C=C/c2ccc(OC(=O)CN)c(OC)c2)ccc1O` [MONOGLYCINOYL CURCUMIN], the MIC was found to be 5 mM (≈ 2130 µg/mL). This counts as millimolar.
For `COc1cc(/C=C/C(=O)CC(=O)/C=C/c2ccc(OC(=O)[C@@H](N)C(C)C)c(OC)c2)ccc1OC(=O)[C@@H](N)C(C)C`, the outcome was inactive.

The test system of another test is Candida albicans. As to the kind of experiment: Antifungal activity against Candida albicans at 10 umol/ml after 48 hrs. In kind it is functional. In outline: (§3)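 Clinical fungal isolates were subcultured on Sabouraud dextrose agar. For the inoculum, cultures were grown on Sabouraud dextrose agar for 48 h at 37 °C. Conidia were dislodged into sterile saline, the suspension was brought to 5 ml, and the microconidia were counted. This suspension was swabbed over Sabouraud dextrose agar plates poured 5 mm deep, and excess was decanted. Sterile 6 mm discs were charged with compound.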
With `COc1cc(/C=C/C(=O)CC(=O)/C=C/c2ccc(OC(=O)CN)c(OC)c2)ccc1O` [MONOGLYCINOYL CURCUMIN], the “inhibition zone (IZ)” value stood at 18 mm.

In another test the test system is Escherichia coli. As to the kind of experiment: Antibacterial activity against Escherichia coli after 18 hrs by broth microdilution susceptibility test. In kind it is functional. The gist of the method: as §2
For the compound `COc1cc(/C=C/C(=O)CC(=O)/C=C/c2ccc(OC(=O)CN)c(OC)c2)ccc1O` [MONOGLYCINOYL CURCUMIN], the MIC came out at 20 mM (≈ 8510 µg/mL).
Still for that read-out and setting: with `COc1cc(/C=C/C(=O)CC(=O)/C=C/c2ccc(OC(=O)[C@@H](N)C(C)C)c(OC)c2)ccc1OC(=O)[C@@H](N)C(C)C` the figure was 5 mM (≈ 2830 µg/mL).

Another test relates to Enterobacter cloacae. In words: Antibacterial activity against Enterobacter cloacae at 20 umol/ml after 24 hrs by Kirby-Bauer's disk diffusion assay. In kind it is functional. In outline:
as §1
As for `COc1cc(/C=C/C(=O)CC(=O)/C=C/c2ccc(OC(=O)[C@@H](N)C(C)C)c(OC)c2)ccc1OC(=O)[C@@H](N)C(C)C`, the “inhibition zone (IZ)” value amounted to 20 mm.

Another test has as its system Candida parapsilosis. In words: Antifungal activity against Candida parapsilosis at 20 umol/ml after 48 hrs. In kind it is functional. In outline: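 Clinical isolates from diagnosed patients, subcultured on Sabouraud dextrose agar slants at 30 °C for 10–12 days. Inoculum from 48 h SDA cultures at 37 °C, dislodged into sterile saline and brought to 5 ml. Suspension swab-spread on SDA plates poured 5 mm deep, excess decanted. Sterile 6 mm discs charged with compound. Fluconazole reference.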
As to `COc1cc(/C=C/C(=O)CC(=O)/C=C/c2ccc(OC(=O)CN)c(OC)c2)ccc1O` [MONOGLYCINOYL CURCUMIN], the “inhibition zone (IZ)” value is 14 mm.

A further test has as its system Penicillium chrysogenum. As to the kind of experiment: Antifungal activity against Penicillium notatum at 20 umol/ml after 48 hrs. Type of test: functional. In outline:
as §3
Regarding `COc1cc(/C=C/C(=O)CC(=O)/C=C/c2ccc(OC(=O)CN)c(OC)c2)ccc1O` [MONOGLYCINOYL CURCUMIN], the “inhibition zone (IZ)” value is given as 20 mm.

For the next test, the system named is Penicillium chrysogenum. As to the kind of experiment: Antifungal activity against Penicillium notatum at 10 umol/ml after 48 hrs. In kind it is functional. The gist of the method: as §3
Regarding `COc1cc(/C=C/C(=O)CC(=O)/C=C/c2ccc(OC(=O)CN)c(OC)c2)ccc1O` [MONOGLYCINOYL CURCUMIN], the “inhibition zone (IZ)” value is given as 16 mm.

In a further test the test system is Klebsiella aerogenes. As to the kind of experiment: Antibacterial activity against Klebsiella aerogenes at 20 umol/ml after 24 hrs by Kirby-Bauer's disk diffusion assay. Type of test: functional. In outline: as §1
Take `COc1cc(/C=C/C(=O)CC(=O)/C=C/c2ccc(OC(=O)CN)c(OC)c2)ccc1O` [MONOGLYCINOYL CURCUMIN]: the “inhibition zone (IZ)” value is reported as 18 mm.

In the next test the test system is Candida albicans. In words: Antifungal activity against Candida albicans at 20 umol/ml after 48 hrs. In kind it is functional. The gist of the method:
as §3
Take `COc1cc(/C=C/C(=O)CC(=O)/C=C/c2ccc(OC(=O)CN)c(OC)c2)ccc1O` [MONOGLYCINOYL CURCUMIN]: the “inhibition zone (IZ)” value stood at 20 mm.

Another test has as its system Aspergillus fumigatus. In words: Antifungal activity against Aspergillus fumigatus at 10 umol/ml after 48 hrs. In kind it is functional. In outline: as §3
Regarding `COc1cc(/C=C/C(=O)CC(=O)/C=C/c2ccc(OC(=O)CN)c(OC)c2)ccc1O` [MONOGLYCINOYL CURCUMIN], the “inhibition zone (IZ)” value is 20 mm.

Another test relates to Staphylococcus saprophyticus. As to the kind of experiment: Antibacterial activity against Staphylococcus saprophyticus at 10 umol/ml after 24 hrs by Kirby-Bauer's disk diffusion assay. In kind it is functional. The gist of the method:
as §1
Consider `COc1cc(/C=C/C(=O)CC(=O)/C=C/c2ccc(OC(=O)[C@@H](N)C(C)C)c(OC)c2)ccc1OC(=O)[C@@H](N)C(C)C`, for which the “inhibition zone (IZ)” value is recorded as 12 mm.

Another test concerns Micrococcus. In words: Antibacterial activity against Micrococcus after 18 hrs by broth microdilution susceptibility test. Type of test: functional. In outline:
as §2
For `COc1cc(/C=C/C(=O)CC(=O)/C=C/c2ccc(OC(=O)CN)c(OC)c2)ccc1O` [MONOGLYCINOYL CURCUMIN], the result was inactive.
In the case of `COc1cc(/C=C/C(=O)CC(=O)/C=C/c2ccc(OC(=O)[C@@H](N)C(C)C)c(OC)c2)ccc1OC(=O)[C@@H](N)C(C)C`, the MIC was 10 mM (≈ 5670 µg/mL).

The next test has as its system Micrococcus. As to the kind of experiment: Antibacterial activity against Micrococcus at 20 umol/ml after 24 hrs by Kirby-Bauer's disk diffusion assay. Type of test: functional. In outline: as §1
For the compound `COc1cc(/C=C/C(=O)CC(=O)/C=C/c2ccc(OC(=O)[C@@H](N)C(C)C)c(OC)c2)ccc1OC(=O)[C@@H](N)C(C)C`, the “inhibition zone (IZ)” value was determined as 16 mm.

For the next test, the system named is Enterobacter cloacae. As to the kind of experiment: Antibacterial activity against Enterobacter cloacae after 18 hrs by broth microdilution susceptibility test. Type of test: functional. In outline: as §2
With `COc1cc(/C=C/C(=O)CC(=O)/C=C/c2ccc(OC(=O)CN)c(OC)c2)ccc1O` [MONOGLYCINOYL CURCUMIN], the outcome was inactive.
`COc1cc(/C=C/C(=O)CC(=O)/C=C/c2ccc(OC(=O)[C@@H](N)C(C)C)c(OC)c2)ccc1OC(=O)[C@@H](N)C(C)C` gave an MIC of 5 mM (≈ 2830 µg/mL).

Another test has as its system Staphylococcus saprophyticus. In words: Antibacterial activity against Staphylococcus saprophyticus at 20 umol/ml after 24 hrs by Kirby-Bauer's disk diffusion assay. In kind it is functional. The gist of the method: as §1
For `COc1cc(/C=C/C(=O)CC(=O)/C=C/c2ccc(OC(=O)[C@@H](N)C(C)C)c(OC)c2)ccc1OC(=O)[C@@H](N)C(C)C`, the “inhibition zone (IZ)” value turned out to be 14 mm.

The test system of the next test is Staphylococcus saprophyticus. As to the kind of experiment: Antibacterial activity against Staphylococcus saprophyticus after 18 hrs by broth microdilution susceptibility test. Type of test: functional. In outline:
as §2
Turning to `COc1cc(/C=C/C(=O)CC(=O)/C=C/c2ccc(OC(=O)CN)c(OC)c2)ccc1O` [MONOGLYCINOYL CURCUMIN], the result was inactive.
For `COc1cc(/C=C/C(=O)CC(=O)/C=C/c2ccc(OC(=O)[C@@H](N)C(C)C)c(OC)c2)ccc1OC(=O)[C@@H](N)C(C)C`, the minimum inhibitory concentration (MIC) came out at 10 mM (≈ 5670 µg/mL).

In a further test the test system is Micrococcus. In words: Antibacterial activity against Micrococcus at 10 umol/ml after 24 hrs by Kirby-Bauer's disk diffusion assay. Type of test: functional. In outline:
as §1
With `COc1cc(/C=C/C(=O)CC(=O)/C=C/c2ccc(OC(=O)[C@@H](N)C(C)C)c(OC)c2)ccc1OC(=O)[C@@H](N)C(C)C`, the “inhibition zone (IZ)” value is reported as 13 mm.

For another test, the system named is Aspergillus fumigatus. As to the kind of experiment: Antifungal activity against Aspergillus fumigatus at 20 umol/ml after 48 hrs. In kind it is functional. In outline: as §3
With `COc1cc(/C=C/C(=O)CC(=O)/C=C/c2ccc(OC(=O)CN)c(OC)c2)ccc1O` [MONOGLYCINOYL CURCUMIN], the “inhibition zone (IZ)” value came out at 25 mm.
